Source: PubChem BioAssay (several laboratories)
NPY1 pot ag: potentiators or agonists of human neuropeptide Y receptor Y1; P25929; NPY-Y1 expressing cells, potentiator/agonist activation; activation, % at 3.6 µM; actives 0.37% (n = 220,000); AID 1304; in the data active = activation above about 33%, passing the limit was not always enough;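 also: cells stimulated with NPY at EC10 then isoproterenol at EC100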
Target sequence (P25929 whole entry, looked up): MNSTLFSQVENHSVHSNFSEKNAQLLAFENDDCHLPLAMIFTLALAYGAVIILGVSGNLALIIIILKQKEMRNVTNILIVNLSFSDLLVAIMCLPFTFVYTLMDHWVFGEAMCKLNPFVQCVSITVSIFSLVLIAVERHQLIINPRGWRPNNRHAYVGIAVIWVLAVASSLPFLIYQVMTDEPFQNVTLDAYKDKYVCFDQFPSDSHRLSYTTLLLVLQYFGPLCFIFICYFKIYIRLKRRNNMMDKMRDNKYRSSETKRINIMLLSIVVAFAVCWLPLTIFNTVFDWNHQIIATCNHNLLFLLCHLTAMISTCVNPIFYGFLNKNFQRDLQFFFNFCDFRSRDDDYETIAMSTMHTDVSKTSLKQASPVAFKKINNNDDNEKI
Insulin prom inh: TRM-6 insulin promoter activity inhibition. TRM-6 cells, insulin promoter-eGFP reporter, imaging; reporter expression induced with tamoxifen. inhibition, % at 2 µM. actives 0.9% (n = 130,000);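 active = inhibition above the mean plus 3 SD, with well images judged a real hit on visual review, cut at about 60% in these data, passing the limit was not always enough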
NPY-Y1 antag: antagonists of human neuropeptide Y receptor Y1; P25929; HEK293-CNG Y1 cells, membrane potential fluorescence; NPY at EC95, then isoproterenol; inhibition, % at 3.6 µM; actives 1% (n = 200,000); AID 1040;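 active = inhibition above the campaign mean inhibition of all tested compounds plus 3 SD, cut at about 20% in these data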
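material = HEK293 cells with Y1 receptor plus CNG channel | also added = NPY 25 nM then isoproterenol 1 µM plus Ro 20-1724 25 µM | schedule = dye 3 h, compound 60 min room temperature, stimulation 45 min | measured by = membrane potential fluorescence | benchmarks = high control isoproterenol alone, low control NPY with isoproterenol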
NPY-Y2 PAM-ag: potentiators or agonists of human neuropeptide Y receptor Y2; P49146; cells expressing NPY-Y2, potentiator/agonist read-out; activation, % at 3.6 µM; actives 0.45% (n = 220,000); in the data active = activation above about 27%;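 also: cells stimulated with NPY near EC25 plus isoproterenol at EC100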
Target sequence (P49146 whole entry, looked up): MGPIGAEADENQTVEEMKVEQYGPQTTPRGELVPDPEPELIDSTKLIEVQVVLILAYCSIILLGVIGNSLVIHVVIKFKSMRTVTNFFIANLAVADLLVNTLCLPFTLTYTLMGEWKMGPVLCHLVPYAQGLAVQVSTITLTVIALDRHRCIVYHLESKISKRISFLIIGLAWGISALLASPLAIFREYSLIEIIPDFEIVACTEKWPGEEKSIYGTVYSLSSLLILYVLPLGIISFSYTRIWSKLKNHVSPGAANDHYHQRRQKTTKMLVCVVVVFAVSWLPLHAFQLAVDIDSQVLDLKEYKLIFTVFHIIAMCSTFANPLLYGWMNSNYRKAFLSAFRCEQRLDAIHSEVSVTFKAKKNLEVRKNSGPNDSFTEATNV
RAM inhibit: inhibitors of the yeast RAM network; S. cerevisiae dse1pr::URA3 reporter, 5-FOA growth OD615, 2 d; analog-sensitive cbk1-as2 kinase mutant strain; inhibition, % at 50 µM; actives 1.8% (n = 190,000);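 active = inhibition above a set limit, 3 SD over mean compound inhibition, cut at about 8.4% in these data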;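 also: inhibition rescues growth on 5-FOA so higher OD means more RAM inhibition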
NPY-Y2 antag: blocks the human neuropeptide Y Y2 receptor | P49146 | NPY-Y2 expressing cells, antagonist mode | inhibition, % at 2.7 µM | actives 0.99% (n = 140,000) | AID 793; in the data active = inhibition above about 17%
NPY1 antag ctr: human NPY-Y1 antagonism in NPY-Y2 counter-screen; actives 19% (n = 710); cell-based NPY-Y1 antagonism counterscreen; inhibition, % at 3.6 µM; shares compounds with NPY-Y2 antag; AID 1256; in the data active = inhibition above about 20%;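 also: cells challenged with NPY then isoproterenol with cAMP sensed through a CNG channel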
NPY2 antag conf: human NPY-Y2 antagonism, confirmation | actives 32% (n = 710) | HEK293 NPY-Y2 CNG channel, membrane potential fluorescence | AID 1257 | shares compounds with NPY-Y2 antag | inhibition, % at 2.8 µM;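 active = mean inhibition of triplicate wells above the hit cutoff set in the primary screen, cut at about 17% in these data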
Of the large screens only hits and unclear results are named; the others gave an inactive call (follow-up assays come after a bar, where shown); ! = a repeat was not active. A selection: hits, their analogues and other compounds. The true share with any hit is near 3.8%.

Cc1ccc(S(=O)(=O)N2CCC(=O)N(CCOCc3ccc(C(F)(F)F)cc3)CC2)cc1	none
Brc1ccc2c(c1)OCCOCCOc1cc(Br)ccc1OCCOCCOCCO2	NPY-Y2 antag 23.8 | NPY1 antag ctr inactive | NPY2 antag conf inactive
c1ccc(N2CCN(c3nc(NCc4ccco4)c4ccccc4n3)CC2)cc1	NPY-Y2 PAM-ag 31.8, NPY-Y2 antag 19.4 | NPY1 antag ctr inactive | NPY2 antag conf inactive
Clc1cccc(CSc2nnc(-c3ccccn3)n2Cc2ccco2)c1	NPY-Y2 antag 20 | NPY1 antag ctr inactive | NPY2 antag conf inactive
CCC(C)(C)n1nnnc1C(c1ccccc1)N1CCN(Cc2ccccc2)CC1 (stereo not given)	none (no result: Insulin prom inh, NPY-Y2 antag)
Cc1cc(N2CCN(c3ccccc3)CC2)n2c(n1)nc1ccccc12	NPY-Y2 antag 22.4 | NPY1 antag ctr inactive | NPY2 antag conf inactive
CC(C)CNC(=O)c1cccc(NC(=O)C(C)C)c1	none (no result: Insulin prom inh, NPY-Y2 antag)
C=CCN1C(=O)C(C)NC1=S (stereo not given)	none (no result: Insulin prom inh, NPY-Y1 antag, RAM inhibit, NPY-Y2 antag)
CC1(C)CC(=O)C=C(NCc2ccc(Cl)c(Cl)c2)C1	NPY-Y2 antag 17.6 (no result: Insulin prom inh) | NPY1 antag ctr inactive | NPY2 antag conf inactive
O=C(NC(Cc1c[nH]c2ccccc12)C(=O)N/N=C/c1ccc(Cl)cc1)c1cccs1 (stereo not given)	none (no result: NPY-Y2 antag)
COc1ccc(Oc2ccc(/C=N/NC(=O)c3cccnc3)cc2[N+](=O)[O-])cc1	none (no result: Insulin prom inh, NPY-Y2 antag)
CN(C)N1C(=O)CC(N2CCCCC2)C1=O (stereo not given)	none (no result: NPY-Y2 antag)
COC(=O)c1c(NC(=O)CN2CCCc3ccccc32)sc(C)c1C	none
COC(=O)c1ccc(OC)c(CSc2nnc(COc3ccccc3)o2)c1	NPY-Y2 antag 18.0 (no result: Insulin prom inh) | NPY1 antag ctr inactive | NPY2 antag conf inactive
CCC(C)(C(=O)NC1CCCCC1)N(Cc1cccs1)C(=O)CC1NC(=O)NC1=O (stereo not given)	none
COc1ccc(/C=C/C(=O)Nc2cccc(N3CCOCC3)c2)cc1OC	none
CC(C)c1ccc(-c2nnn(Cc3nc4ccccc4s3)n2)cc1	NPY-Y2 antag 23 | NPY1 antag ctr inactive | NPY2 antag conf 23
COC(=O)Cn1c(=N)n(CCN2CCCCC2)c2ccccc21	none
Cc1ccc(NC(=S)NCc2ccc3c(c2)OCO3)cc1C	NPY-Y2 antag 17.8 | NPY1 antag ctr inactive | NPY2 antag conf 18.3
CCC(C)(C)n1nnnc1C(c1ccc2ncccc2c1)N1CCCC(C)C1 (stereo not given)	NPY-Y2 antag 18 | NPY1 antag ctr inactive | NPY2 antag conf inactive
O=C(Cn1c(N2CCN(c3ccccc3)CC2)nc2ccccc21)c1ccccc1	NPY-Y2 antag 18 (no result: Insulin prom inh) | NPY1 antag ctr inactive | NPY2 antag conf inactive
Cc1cc(Cl)c(OCCCNCc2ccccc2)c(Br)c1	NPY-Y2 antag 18 | NPY1 antag ctr inactive | NPY2 antag conf 23
O=C(CN1C(=O)c2ccccc2C1=O)NCCOc1ccccc1	none (no result: Insulin prom inh, NPY-Y1 antag, RAM inhibit, NPY-Y2 antag)
Cc1cccc(C(=O)N2CCC(Cc3ccccc3)CC2)c1[N+](=O)[O-]	none
O=C(COc1ccccc1)N1CCc2ccccc21	none
Cc1ccccc1NC(=O)c1cccc2nc3ccccc3nc12	NPY-Y2 antag 19 | NPY1 antag ctr inactive | NPY2 antag conf inactive
COc1ccccc1OCC(O)Cn1c(=N)n(CCN2CCCCC2)c2ccccc21 (stereo not given)	NPY-Y2 antag 45 | NPY1 antag ctr 31 | NPY2 antag conf 39
O=C(COc1cccnc1[N+](=O)[O-])NCCc1ccc(Cl)cc1Cl	none (no result: Insulin prom inh, NPY-Y2 antag)
Cc1ccc(OCCNC(=O)/C=C/c2ccc([N+](=O)[O-])cc2)cc1C	NPY-Y2 antag 18 (no result: Insulin prom inh) | NPY1 antag ctr inactive | NPY2 antag conf inactive
CC(C)Oc1ccc(/C=N/NC(=O)c2ccc(N(Cc3ccccc3)S(C)(=O)=O)cc2)cc1	none
COCCNCCCCOc1c(Cl)cc(C)cc1Br	none
CCCCCSc1nnc(-c2ccccc2N)c(=O)[nH]1	NPY-Y2 antag 19 | NPY1 antag ctr inactive | NPY2 antag conf inactive
CCCCN(C)Cc1c(C)[nH]c2ccc(OCC)cc2c1=O	none
CCCCSc1nc2c(cnn2-c2ccc(Cl)cc2)c(=O)[nH]1	none
Cc1nn(-c2ccccc2)c(N)c1N=Nc1ccccc1	none (no result: Insulin prom inh)
COc1ccc(CN2C(=O)CS/C2=N/N=C/c2ccccc2)cc1	none (no result: Insulin prom inh, NPY-Y1 antag, RAM inhibit, NPY-Y2 antag)
O=C(CCC(=O)Nc1ccccc1)NNC(=O)c1ccccc1Cl	none (no result: NPY-Y2 antag)
O=C(CSc1nc2ccccc2s1)NCCOc1ccc(Cl)cc1	NPY-Y2 antag 20 (no result: Insulin prom inh) | NPY1 antag ctr inactive | NPY2 antag conf inactive
Cc1cc2ncn(C(=O)c3c(-c4ccccc4)noc3C)c2cc1C	NPY-Y2 antag 20 | NPY1 antag ctr inactive | NPY2 antag conf inactive
CC(C)n1c(C(=O)OCC(=O)NCc2ccc3c(c2)OCO3)cc2sccc21	NPY-Y2 antag 22 | NPY1 antag ctr inactive | NPY2 antag conf inactive
CC(C)CCNC(=O)c1cc(-c2ccco2)nc2ccccc12	NPY-Y2 antag 32.8 | NPY1 antag ctr 39.8 | NPY2 antag conf 40.1
Cc1ccc(NC2=C(Cl)C(=O)c3ccccc3C2=O)cc1	none
O=C(c1ccccn1)N(Cc1ccco1)C1(C(=O)NC2CCCCC2)CCCCC1	NPY-Y2 antag 32 | NPY1 antag ctr inactive | NPY2 antag conf inactive
CCCCOc1ccc(C2=NNC(=O)CC2)cc1	NPY-Y2 antag 22.5 | NPY1 antag ctr inactive | NPY2 antag conf 39.4
c1ccc2c(N3CCCCC3)nc(N3CCCCC3)nc2c1	NPY-Y2 antag 23.1 | NPY1 antag ctr inactive | NPY2 antag conf inactive
Nc1nc(CN2CCC(Cc3ccccc3)CC2)nc(Nc2ccccc2)n1	NPY-Y2 antag 19.0 | NPY1 antag ctr inactive | NPY2 antag conf inactive
Cc1ccc(C(=O)COC(=O)c2cc(Cl)nc3ccccc23)cc1C	none
Cc1cc(-n2c(SCCC#N)nnc2-c2cccnc2)ccc1Cl	none
COC(=O)C1C(=O)CC(C)(O)C(C(=O)OC)C1/C=C/c1ccccc1 (stereo not given)	none (no result: Insulin prom inh)
COc1cccc(-c2nnc3sc(-c4ccc(C)cc4)nn23)c1	NPY-Y2 antag 26.3 | NPY1 antag ctr inactive | NPY2 antag conf inactive
COc1cccc(CNc2nc3ccccc3n2CCN2CCCCC2)c1	NPY-Y2 antag 19 (no result: Insulin prom inh) | NPY1 antag ctr inactive | NPY2 antag conf inactive
COc1ccccc1CNC(=O)CSc1ccc(-c2ccccn2)nn1	none (no result: NPY-Y2 antag)
COCCN(CCOC)C(=O)COC(=O)c1ccc(Cl)c(S(=O)(=O)N(C)c2ccccc2)c1	none (no result: NPY-Y2 antag)
COCCCNC(=O)CC(NCCCOC)C(=O)O (stereo not given)	none
